Consider 3 compounds from paper PMC6718336 (Proteins, 2019).

For assay [1], the target named is Hsp90α (1-236) NTD (Homo sapiens, UniProt P07900). The experiment in a line: ITC binding to Hsp90α NTD. Conditions: ITC, 298 K; for N: stoichiometry, one-site model. In short, it runs like this: (§1)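 Human Hsp90α residues 1-236, N-terminal His-tagged, expressed in E. coli Rosetta (DE3), purified by Ni-NTA and size exclusion. ITC in matched 40 mM HEPES-KOH pH 7.4, 100 mM NaCl, 1% DMSO. Protein (503 or 336 μM) titrated into test compound (50.7 or 30.1 μM); nucleotides titrated into protein. One-site fit, mean of two titrations ± SEM.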

Assay [2] has as its system Hsp90α (1-236) NTD. The assay can be described thus: ITC binding to Hsp90α NTD. Set-up: species or system Human. As to conditions: preference for Hsp90α over Hsp90β from ITC KD. In short, it runs like this:
as §1

For the next assay, the target named is Hsp90β NTD (Homo sapiens, UniProt P08238). The assay can be described thus: ITC binding to Hsp90β NTD. As to conditions: 298 K; for N: stoichiometry, one-site model. In short, it runs like this: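 Human Hsp90β NTD, N-terminal His-tagged, expressed in E. coli Rosetta (DE3), purified by Ni-NTA then size exclusion. ITC in matched 40 mM HEPES-KOH pH 7.4, 100 mM NaCl, 1% DMSO. 891 or 885 μM protein was injected into 93.3 or 97.8 μM test compound in the cell. For ATP/ADP, protein was in the cell and nucleotide in the syringe. One-site fit; mean of two titrations ± SEM.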
Chain of Hsp90β NTD (P08238 1-221 limits assumed): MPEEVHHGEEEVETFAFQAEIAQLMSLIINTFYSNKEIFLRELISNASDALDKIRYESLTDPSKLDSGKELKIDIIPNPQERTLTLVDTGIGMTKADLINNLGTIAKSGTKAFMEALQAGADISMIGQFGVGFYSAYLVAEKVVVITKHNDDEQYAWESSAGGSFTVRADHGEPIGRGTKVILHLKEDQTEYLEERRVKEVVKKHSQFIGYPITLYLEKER

For a further assay, the target named is Hsp90α S52A (1-236) (Homo sapiens, UniProt P07900, S52A). The assay can be described thus: ITC binding to Hsp90α S52A mutant NTD. Conditions: for C-values / Kd / TΔS / ΔG / ΔH / N: ITC, 298 K; for N: stoichiometry, one-site model; for fold change in affinity, Hsp90α S52A vs wild type Hsp90α: ratio of ITC KD. Summed up:
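Human Hsp90α NTD (1-236) S52A, N-terminal His-tagged, expressed in E. coli Rosetta (DE3), purified by Ni-NTA then size exclusion. ITC in matched 40 mM HEPES-KOH pH 7.4, 100 mM NaCl, 1% DMSO. 255 or 393 μM protein was injected into 33.0 or 41.8 μM test compound. Wild type was run alike: 503 or 336 μM into 50.7 or 30.1 μM. One-site fit; mean of two titrations ± SEM.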

Another assay has as its system Hsp90β. Conditions: competition binding assays; cited from earlier work.

Several values for one entry are separate records, joined by “and”; a condition that tells them apart may be missing. Equal entries are not always repeated.

The term Kd denotes the constant that tells how readily two partners part at equilibrium. Low readings indicate tighter binding, high ones weaker binding. Regarding `Nc1ncnc2c1ncn2[C@@H]1O[C@H](COP(=O)(O)OP(=O)(O)O)[C@@H](O)[C@H]1O` [ADP], at Hsp90α (1-236) NTD [1], the C-values is given as 8.40 – 11.1; the Kd was 8.6 µM and 8.59 µM; the TΔS was -13.0 ± 0.28 kcal/mol; the ΔG was -6.90 ± 0.00 kcal/mol. At Hsp90α (1-236) NTD [1], the ΔH is -19.9 ± 0.28 kcal/mol and the N amounted to 0.752 ± 0.014. Moreover, the “α/β selectivity, KD (ITC)” value in the assay on Hsp90α (1-236) NTD [2] worked out at 1.4 ± 0.2 fold. At Hsp90β NTD, the C-values is 6.74 – 14.1, the Kd amounted to 12.4 ± 1.77 µM, the TΔS is -12.9 ± 0.99 kcal/mol and the ΔG is -6.75 ± 0.07 kcal/mol. On Hsp90β NTD, this compound displayed a ΔH of -19.7 ± 0.92 kcal/mol and an N of 0.813 ± 0.042. In addition, at Hsp90α S52A (1-236), the C-values was 16.7 – 18.2, binding was put at a Kd of 9.06 ± 0.93 µM, the TΔS was -13.0 ± 0.21 kcal/mol and the ΔG is -6.85 ± 0.07 kcal/mol. In addition, on Hsp90α S52A (1-236), the ΔH was -19.8 ± 0.14 kcal/mol; the N was determined as 0.756 ± 0.100; the “fold change in affinity, Hsp90α S52A vs wild type Hsp90α” value amounted to 1.05 ± 0.11 fold.
On to `Nc1ncnc2c1ncn2[C@@H]1O[C@H](COP(=O)(O)OP(=O)(O)OP(=O)(O)O)[C@@H](O)[C@H]1O` [ATP], for which, on Hsp90α (1-236) NTD [1], the C-values was 1.13 – 1.44, the Kd came out at 209 ± 21.9 µM, the TΔS is -12.0 ± 1.84 kcal/mol and the ΔG was -5.05 ± 0.07 kcal/mol. At Hsp90α (1-236) NTD [1], this compound came in with a ΔH of -17.1 ± 1.77 kcal/mol and an N of 0.691 ± 0.066. Further, in the assay on Hsp90α (1-236) NTD [2], the “α/β selectivity, KD (ITC)” value is given as 1.3 ± 0.2 fold. For the same compound, at Hsp90β NTD, the C-values is listed as 1.00 – 1.19; the affinity, expressed as Kd, was 281 ± 39.6 µM; the TΔS is -12.3 ± 2.55 kcal/mol; the ΔG was -4.90 ± 0.14 kcal/mol. Further, on Hsp90β NTD, the ΔH was -17.2 ± 2.40 kcal/mol and the N is 0.707 ± 0.112. Also, on Hsp90α S52A (1-236), the C-values is on record as 1.26 – 1.29, the Kd stood at 239 ± 0.71 µM, the TΔS is -12.7 ± 0.85 kcal/mol and the ΔG is -4.95 ± 0.07 kcal/mol. At Hsp90α S52A (1-236), the ΔH is -17.7 ± 0.78 kcal/mol; the N is 0.592 ± 0.026; the “fold change in affinity, Hsp90α S52A vs wild type Hsp90α” value is reported as 1.14 ± 0.12 fold.
With `CC(C)c1cc(C(=O)N2Cc3ccccc3C2)c(O)c2cnoc12` [KUNB31], the “preference for Hsp90β over Hsp90α” value with Hsp90β is recorded as 50 fold.
